# Reference: PMC2880618 (Bioconjugate chemistry, 2009)
# Several values for one entry are separate records, joined by “and”; a condition that tells them apart may be missing. Equal entries are not always repeated.
# Key:
# [1] = C57 normal mice, cited from earlier work
# [2] = target: T1, sigma-2 receptor (Rattus norvegicus, UniProt Q5U3Y7); assay: Sigma-2 receptor competitive binding assay
# T1 sequence (Q5U3Y7 1-176): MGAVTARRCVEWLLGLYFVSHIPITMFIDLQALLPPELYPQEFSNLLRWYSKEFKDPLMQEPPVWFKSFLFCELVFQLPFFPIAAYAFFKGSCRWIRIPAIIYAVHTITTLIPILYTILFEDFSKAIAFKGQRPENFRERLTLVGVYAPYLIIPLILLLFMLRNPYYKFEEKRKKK
# Procedure, shortened: (§1)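 Sigma-1: guinea pig brain membranes with 3H-PENT. Sigma-2: rat liver membranes from Sprague-Dawley rats with 3H-DTG, plus 1 μM dextrallorphane to mask sigma-1 sites.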
# [3] = target: sigma-1 receptor (Cavia porcellus, UniProt Q60492); assay: Sigma-1 receptor competitive binding assay; parameters: species or system guinea pig
# Procedure, shortened: as §1
# [4] = tested on: B16F1 melanoma tumor xenograft; assay: Tissue distribution studies in C57 mice bearing B16F1 tumor xenograft; format: in vivo; details: for F-18 uptake in brain, Percent Injected Dose per gram Tissue / F-18 uptake in heart, Percent Injected Dose per gram Tissue / F-18 uptake in intestine, Percent Injected Dose per gram Tissue / F-18 uptake in kidneys, Percent Injected Dose per gram Tissue / F-18 uptake in liver, Percent Injected Dose per gram Tissue / F-18 uptake in lung, Percent Injected Dose per gram Tissue / F-18 uptake in muscle, Percent Injected Dose per gram Tissue / F-18 uptake in spleen, Percent Injected Dose per gram Tissue / F-18 uptake in the tumor / F-18 uptake in blood, Percent Injected Dose per gram Tissue / F-18 uptake in bone, Percent Injected Dose per gram Tissue: C57 mice bearing B16F1 melanoma tumor xenograft; for F-18 uptake in brain, Percent Injected Dose per gram Tissue / F-18 uptake in heart, Percent Injected Dose per gram Tissue / F-18 uptake in intestine, Percent Injected Dose per gram Tissue / F-18 uptake in kidneys, Percent Injected Dose per gram Tissue / F-18 uptake in liver, Percent Injected Dose per gram Tissue / F-18 uptake in lung, Percent Injected Dose per gram Tissue / F-18 uptake in muscle, Percent Injected Dose per gram Tissue / F-18 uptake in spleen, Percent Injected Dose per gram Tissue / F-18 uptake in blood, Percent Injected Dose per gram Tissue / F-18 uptake in bone, Percent Injected Dose per gram Tissue: tail vein, mean±SEM n=5; for F-18 uptake in the tumor: n=5
# Procedure, shortened: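 C57 mice (6–8 weeks) inoculated in the right flank with ~5×10^6 B16F1 cells in 0.1 mL Matrigel:PBS (50:50). Studied once tumors exceeded 200 mm³. ~15 μCi radiotracer in 100 μL saline given by tail vein. Mice euthanized at 30, 60, 120 and 180 min; tissues washed, weighed and gamma-counted against an injected-dose standard. %ID/g ([…], n=5) and tumor-to-tissue ratios reported.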
# [5] = tested on: B16F1 melanoma cells; assay: In vitro uptake assay in melanoma cells; format: cell-based, mouse; details: 1×10^6 cells/tube, 60 min, room temperature, n=3 tubes
# Procedure, shortened: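 B16F1 mouse melanoma cells grown in DMEM with 10% FBS at 37°C, 5% CO2. At 80–90% confluence they were trypsinized and resuspended in PBS pH 7.4. Aliquots of 1×10^5, 5×10^5, 8×10^5 and 1×10^6 cells in triplicate tubes got ~200 Kcpm radiotracer for 1 hr at 22°C. Tubes were centrifuged and pellets washed with PBS; wash and pellet were gamma-counted. Uptake = % of total added activity in pellet.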
# [6] = Tissue distribution studies in normal ICR mice; format: in vivo; details: tail vein, mean±SEM n=5
# Procedure, shortened: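 Normal ICR mice (6–8 weeks) received ~15 μCi radiotracer in 100 μL saline by tail vein. At 30, 60, 120 and 180 min mice were euthanized; tissues removed, washed with PBS, weighed and gamma-counted with an injected-dose standard. Values expressed as %ID/g; group differences by unpaired Student's t-test, P<0.05.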
# [7] = Lipophilicity, shake flask 1-octanol/PBS pH 7.4; format: physicochemical; details: 1-octanol/phosphate-buffered saline
# Procedure, shortened: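 Shake-flask partition: ~500 Kcpm radiotracer added to 1 mL 1-octanol plus 1 mL PBS pH 7.4, in triplicate. Tubes vortexed 3 min and layers allowed to separate. 100 μL aliquots of each phase counted for radioactivity; log P calculated from the counts.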
# [8] = C57 mice bearing B16F1 melanoma tumor, 180 min post-injection
# sigma-1 receptor, sequence (Q60492 whole entry): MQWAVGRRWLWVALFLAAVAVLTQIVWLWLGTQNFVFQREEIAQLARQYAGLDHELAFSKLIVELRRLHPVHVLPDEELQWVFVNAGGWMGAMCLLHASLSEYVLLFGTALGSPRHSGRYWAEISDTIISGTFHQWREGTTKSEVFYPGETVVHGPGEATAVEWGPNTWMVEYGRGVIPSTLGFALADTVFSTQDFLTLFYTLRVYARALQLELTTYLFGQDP
smiles,measurement,setting,value
"CCN(CC)CCNC(=O)c1ccc(OC)c(I)c1 [[^*I]IMBA, [^*I]N-(2-diethylaminoethyl) 3-iodo 4-methoxybenzamide]",radioiodine uptake in blood,[1]; 60 min post injection,0.84±0.08 %ID/g
same,radioiodine uptake in liver,[1]; 60 min post injection,3.09±0.45 %ID/g
same,radioiodine uptake in lungs,[1]; 60 min post injection,1.06±0.23 %ID/g
same,radioiodine uptake in intestine,[1],7.70±4.70 %ID/g
same,radioiodine uptake in the stomach,[1],9.72±1.51 %ID/g
"CCN(CC)CCNC(=O)c1ccc(F)cc1 [DAFBA, N-(2-diethylaminoethyl)-4-fluorobenzamide]",IC50,[2],> 1000 nM
same,IC50,[3],> 1000 nM
"CCN(CC)CCNC(=O)c1ccc([18F])cc1 [[^18F]-DAFBA, N-(2-diethylaminoethyl)-4-[^18F]fluorobenzamide]","F-18 uptake in brain, Percent Injected Dose per gram Tissue",[4]; 30 min post injection,2.02 ± 0.35 %ID/g
same,"F-18 uptake in heart, Percent Injected Dose per gram Tissue",[4]; 30 min post injection,1.25 ± 0.28 %ID/g
same,"F-18 uptake in intestine, Percent Injected Dose per gram Tissue",[4]; 30 min post injection,1.94 ± 0.51 %ID/g
same,"F-18 uptake in kidneys, Percent Injected Dose per gram Tissue",[4]; 30 min post injection,4.50 ± 1.33 %ID/g
same,"F-18 uptake in liver, Percent Injected Dose per gram Tissue",[4]; 30 min post injection,3.27 ± 0.90 %ID/g
same,"F-18 uptake in lung, Percent Injected Dose per gram Tissue",[4]; 30 min post injection,2.46 ± 1.27 %ID/g
same,"F-18 uptake in muscle, Percent Injected Dose per gram Tissue",[4]; 30 min post injection,1.09 ± 0.18 %ID/g
same,"F-18 uptake in spleen, Percent Injected Dose per gram Tissue",[4]; 30 min post injection,2.14 ± 0.41 %ID/g
same,F-18 uptake in the tumor,[4]; 60 min post injection,7.00±2.76 %ID/g
same,"F-18 uptake in blood, Percent Injected Dose per gram Tissue",[4]; 60 min post injection,0.68 ± 0.21 %ID/g
same,"F-18 uptake in bone, Percent Injected Dose per gram Tissue",[4]; 60 min post injection,0.90 ± 0.27 %ID/g
same,"F-18 uptake in brain, Percent Injected Dose per gram Tissue",[4]; 60 min post injection,1.68 ± 0.43 %ID/g
same,"F-18 uptake in heart, Percent Injected Dose per gram Tissue",[4]; 60 min post injection,1.27 ± 0.50 %ID/g
same,"F-18 uptake in intestine, Percent Injected Dose per gram Tissue",[4]; 60 min post injection,1.98 ± 0.88 %ID/g
same,"F-18 uptake in kidneys, Percent Injected Dose per gram Tissue",[4]; 60 min post injection,5.38 ± 1.86 %ID/g
same,"F-18 uptake in liver, Percent Injected Dose per gram Tissue",[4]; 60 min post injection,5.01 ± 2.06 %ID/g
same,"F-18 uptake in lung, Percent Injected Dose per gram Tissue",[4]; 60 min post injection,2.48 ± 1.27 %ID/g
same,"F-18 uptake in muscle, Percent Injected Dose per gram Tissue",[4]; 60 min post injection,1.10 ± 0.38 %ID/g
same,"F-18 uptake in spleen, Percent Injected Dose per gram Tissue",[4]; 60 min post injection,1.83 ± 0.54 %ID/g
same,F-18 uptake in the tumor,[4]; 120 min post injection,6.57±1.66 %ID/g
same,"F-18 uptake in bone, Percent Injected Dose per gram Tissue",[4]; 120 min post injection,0.57 ± 0.32 %ID/g
same,"F-18 uptake in brain, Percent Injected Dose per gram Tissue",[4]; 120 min post injection,0.64 ± 0.40 %ID/g
same,"F-18 uptake in kidneys, Percent Injected Dose per gram Tissue",[4]; 120 min post injection,1.41 ± 0.11 %ID/g
same,"F-18 uptake in liver, Percent Injected Dose per gram Tissue",[4]; 120 min post injection,2.35 ± 1.20 %ID/g
same,"F-18 uptake in lung, Percent Injected Dose per gram Tissue",[4]; 120 min post injection,1.47 ± 0.47 %ID/g
same,"F-18 uptake in muscle, Percent Injected Dose per gram Tissue",[4]; 120 min post injection,0.57 ± 0.54 %ID/g
same,"F-18 uptake in spleen, Percent Injected Dose per gram Tissue",[4]; 120 min post injection,0.71 ± 0.37 %ID/g
same,"F-18 uptake in blood, Percent Injected Dose per gram Tissue",[4]; 180 min post injection,0.13 ± 0.03 %ID/g
same,"F-18 uptake in bone, Percent Injected Dose per gram Tissue",[4]; 180 min post injection,0.17 ± 0.05 %ID/g
same,"F-18 uptake in brain, Percent Injected Dose per gram Tissue",[4]; 180 min post injection,0.29 ± 0.05 %ID/g
same,"F-18 uptake in heart, Percent Injected Dose per gram Tissue",[4]; 180 min post injection,0.21 ± 0.04 %ID/g
same,"F-18 uptake in kidneys, Percent Injected Dose per gram Tissue",[4]; 180 min post injection,0.83 ± 0.23 %ID/g
same,"F-18 uptake in muscle, Percent Injected Dose per gram Tissue",[4]; 180 min post injection,0.17 ± 0.03 %ID/g
same,"F-18 uptake in spleen, Percent Injected Dose per gram Tissue",[4]; 180 min post injection,0.44 ± 0.25 %ID/g
same,tumor to blood ratio,"[4]; C57 mice bearing B16F1 melanoma tumor, 60 min post-injection",8.3±3
same,tumor to liver ratio,[4]; [8],6.33±1.9
same,tumor to lung ratio,[4]; [8],21.90±4.68 and > 20
same,tumor to muscle ratio,[4]; [8],32.91±6.11 and > 20
same,tumor to spleen ratio,[4]; [8],14.90±6.47
same,percent uptake by cells (percent of total added radioactivity),[5],5.60±2.67%
same,"F-18 uptake in blood, Percent Injected Dose per gram Tissue",[6]; 30 min post injection,0.78 ± 0.07 %ID/g
same,"F-18 uptake in bone, Percent Injected Dose per gram Tissue",[6]; 30 min post injection,0.81 ± 0.19 %ID/g
same,"F-18 uptake in brain, Percent Injected Dose per gram Tissue",[6]; 30 min post injection,2.16 ± 0.32 %ID/g
same,"F-18 uptake in heart, Percent Injected Dose per gram Tissue",[6]; 30 min post injection,1.10 ± 0.14 %ID/g
same,"F-18 uptake in kidneys, Percent Injected Dose per gram Tissue",[6]; 30 min post injection,4.13 ± 0.68 %ID/g
same,"F-18 uptake in liver, Percent Injected Dose per gram Tissue",[6]; 30 min post injection,3.12 ± 0.62 %ID/g
same,"F-18 uptake in lung, Percent Injected Dose per gram Tissue",[6]; 30 min post injection,1.75 ± 0.43 %ID/g
same,"F-18 uptake in muscle, Percent Injected Dose per gram Tissue",[6]; 30 min post injection,0.88 ± 0.13 %ID/g
same,"F-18 uptake in spleen, Percent Injected Dose per gram Tissue",[6]; 30 min post injection,2.35 ± 0.07 %ID/g
same,"F-18 uptake in blood, Percent Injected Dose per gram Tissue",[6]; 60 min post injection,0.67 ± 0.05 %ID/g
same,"F-18 uptake in brain, Percent Injected Dose per gram Tissue",[6]; 60 min post injection,1.54 ± 0.24 %ID/g
same,"F-18 uptake in heart, Percent Injected Dose per gram Tissue",[6]; 60 min post injection,0.92 ± 0.10 %ID/g
same,"F-18 uptake in intestine, Percent Injected Dose per gram Tissue",[6]; 60 min post injection,1.39 ± 0.54 %ID/g
same,"F-18 uptake in liver, Percent Injected Dose per gram Tissue",[6]; 60 min post injection,3.61 ± 0.48 %ID/g
same,"F-18 uptake in lung, Percent Injected Dose per gram Tissue",[6]; 60 min post injection,1.84 ± 0.41 %ID/g
same,"F-18 uptake in muscle, Percent Injected Dose per gram Tissue",[6]; 60 min post injection,0.65 ± 0.11 %ID/g
same,"F-18 uptake in spleen, Percent Injected Dose per gram Tissue",[6]; 60 min post injection,1.87 ± 0.46 %ID/g
same,"F-18 uptake in brain, Percent Injected Dose per gram Tissue",[6]; 120 min post injection,0.52 ± 0.07 %ID/g
same,"F-18 uptake in heart, Percent Injected Dose per gram Tissue",[6]; 120 min post injection,0.28 ± 0.05 %ID/g
same,"F-18 uptake in intestine, Percent Injected Dose per gram Tissue",[6]; 120 min post injection,0.26 ± 0.26 %ID/g
same,"F-18 uptake in kidneys, Percent Injected Dose per gram Tissue",[6]; 120 min post injection,1.58 ± 0.51 %ID/g
same,"F-18 uptake in blood, Percent Injected Dose per gram Tissue",[6]; 180 min post injection,0.21 ± 0.03 %ID/g
same,"F-18 uptake in bone, Percent Injected Dose per gram Tissue",[6]; 180 min post injection,0.24 ± 0.10 %ID/g
same,"F-18 uptake in heart, Percent Injected Dose per gram Tissue",[6]; 180 min post injection,0.23 ± 0.03 %ID/g
same,"F-18 uptake in intestine, Percent Injected Dose per gram Tissue",[6]; 180 min post injection,0.40 ± 0.11 %ID/g
same,"F-18 uptake in kidneys, Percent Injected Dose per gram Tissue",[6]; 180 min post injection,1.34 ± 0.36 %ID/g
same,"F-18 uptake in liver, Percent Injected Dose per gram Tissue",[6]; 180 min post injection,1.12 ± 0.20 %ID/g
same,"F-18 uptake in lung, Percent Injected Dose per gram Tissue",[6]; 180 min post injection,0.49 ± 0.07 %ID/g
same,"F-18 uptake in spleen, Percent Injected Dose per gram Tissue",[6]; 180 min post injection,0.53 ± 0.08 %ID/g
same,logP,[7],1.7
